Experiments:
human colorectal cells = conditions: cited from earlier work
human fibrosarcoma cells = conditions: by inducing apoptosis; cited from earlier work
[1] = test system: HepG2 (human liver cancer cell line); test: MTT cell viability assay, HepG2; assay type: cell-based; conditions: HepG2 cells, 48 h, only at the highest concentration (1000 µM); for inhibitory activity compared with ciprofloxacin (in words): Fig. 3; for viability inhibition compared with the triazole compound (in words): Fig. 5
Summary of the method: (§1)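 Cells kept in RPMI1640 with 10% FBS, penicillin and streptomycin (100 µg.mL-1 each) at 37 °C, 5% CO2. Plated at 10⁴ cells/well for 24 h, then given test compound at 10, 100 or 1000 µM for 48 h. MTT (5 mg.mL-1 in PBS) added for 4 h at 37 °C. Formazan dissolved in DMSO for 20 min, read at 570 nm. At least triplicate; one-way ANOVA with Tukey post hoc.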

[2] = test system: LNCaP (human prostatic carcinoma cell line); test: MTT cell viability assay, LNCaP; assay type: cell-based; conditions: LNCaP cells, 48 h, 1000 µM, p<0.01
Summary of the method: as §1

Row | Substance | inhibitory activity compared with ciprofloxacin (in words) [1] | viability inhibition compared with the triazole compound (in words) [1] | also measured
1 | LSGNK [C1] | – | – | anti-proliferative activity (in words) (human colorectal cells): anti-proliferative agent
2 | YIGSR [C2] | – | – | effect on tumor growth and metastasis (in words) (human fibrosarcoma cells): inhibitory effect on tumor growth and metastasis
3 | ciprofloxacin-LSGNK [Cipro-C1] | more inhibitory activity | – | –
4 | ciprofloxacin-YIGSR [Cipro-C2] | more inhibitory activity | – | –
5 | triazole-LSGNK [triazole-C1] | – | noticeable viable inhibition | –
6 | triazole-YIGSR [triazole-C2] | – | noticeable viable inhibition | toxicity compared with unconjugated congener (in words) [2]: more significant
